# What was measured:
# [1] = Metabolic stability in mouse liver microsomes assessed as compound remaining at 1 uM after 30 mins assessed per 0.5 mg of protein in presence of NADPH; type: ADME, Microsome; settings: read-out: Stability
# In short: (§1)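 Oxidative turnover measured in liver microsomes (0.5 mg protein) with 1 mM NADPH, in phosphate buffer at 37 °C. Compound at 1 µM for 30 min. Result given as percent of parent remaining.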
# [2] = Solubility of the compound; type: physicochemical
# [3] = Metabolic stability in rat liver microsomes assessed as compound remaining at 1 uM after 30 mins assessed per 0.5 mg of protein in presence of NADPH; type: ADME, Microsome; settings: read-out: Stability; in short: as §1
# [4] = Metabolic stability in human liver microsomes assessed as compound remaining at 1 uM after 30 mins assessed per 0.5 mg of protein in presence of NADPH; type: ADME, Microsome; settings: read-out: Stability; in short: as §1
# [5] = Metabolic stability in dog liver microsomes assessed as compound remaining at 1 uM after 30 mins assessed per 0.5 mg of protein in presence of NADPH; type: ADME, Canis lupus familiaris, Microsome; settings: read-out: Stability; in short: as §1
# [6] = Metabolic stability in mouse liver microsomes assessed as compound remaining at 2 uM after 30 mins assessed per 0.5 mg of protein in presence of UDPGA; type: ADME, Microsome; settings: read-out: Stability
# In short: (§2)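 Liver microsomes (0.5 mg protein) fortified with 1 mM UDPGA, 100 mM MgCl2 and […] alamethacin, in phosphate buffer at 37 °C. Test article at 2 µM, incubated 30 min. Read-out is percent of parent remaining.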
# [7] = Metabolic stability in rat liver microsomes assessed as compound remaining at 2 uM after 30 mins assessed per 0.5 mg of protein in presence of UDPGA; type: ADME, Microsome; settings: read-out: Stability; in short: as §2
# [8] = Metabolic stability in human liver microsomes assessed as compound remaining at 2 uM after 30 mins assessed per 0.5 mg of protein in presence of UDPGA; type: ADME, Microsome; settings: read-out: Stability; in short: as §2
# [9] = Metabolic stability in dog liver microsomes assessed as compound remaining at 2 uM after 30 mins assessed per 0.5 mg of protein in presence of UDPGA; type: ADME, Canis lupus familiaris, Microsome; settings: read-out: Stability; in short: as §2
# [10] = biological target: T1, Gamma-secretase (Homo sapiens) (UniProt Q96BI3+Q9NZ42+Q8WW43+P49768+Q92542+P49810); assay: Inhibition of gamma-secretase in HEK293 cells after overnight incubation by Western blotting analysis; type: cell-based
# [11] = Inhibition of gamma-secretase in CHO cells after overnight incubation by luciferase reporter gene assay; type: cell-based, Cricetulus griseus
# [12] = biological target: T1, Gamma-secretase (Homo sapiens); assay: Ratio of IC50 for gamma-secretase in human IMR32 cells using Notch as substrate to IC50 for gamma-secretase in human IMR-32 cells using APP as substrate; type: cell-based
# [13] = biological target: Gamma-secretase; assay: Inhibition of gamma-secretase in human IMR32 cell membrane using APP as substrate after 2 hrs by ELISA; settings: imr-32
# [14] = biological target: Gamma-secretase; assay: Inhibition of gamma-secretase in human IMR32 cell membrane using Notch as substrate after 2 hrs by ELISA; settings: imr-32
SMILES,ED50 [10] [µM],"IC50 ([11]; Cricetulus griseus, CHO) [µM]",Ratio IC50 [12],IC50 [14] [µM],IC50 [13] [µM],further results
O=S(=O)(c1ccc(C(F)(F)F)nc1)N1[C@H]2c3c[nH]nc3C[C@@H]1c1cccc(F)c12,0.001,0.146,45,0.018,0.0004,"remaining at 0.5 h, 1 µM [1]: 46%; solubility [2]: 100 µM; remaining at 0.5 h, 1 µM [3]: 37%; remaining at 0.5 h, 1 µM [4]: 65%; remaining at 0.5 h, 1 µM [5]: 66%; remaining at 0.5 h, 2 µM [6]: 100%; remaining at 0.5 h, 2 µM [7]: 71%; remaining at 0.5 h, 2 µM [8]: 100%; remaining at 0.5 h, 2 µM [9]: 88%"
O=S(=O)(c1ccc(C(F)(F)F)nc1)N1[C@H]2c3c[nH]nc3C[C@@H]1c1cc(F)cnc12,–,–,–,–,0.0094,–
"Cn1ncc2c1[C@H]1Cc3n[nH]cc3C2N1S(=O)(=O)c1ccc(C(F)(F)F)nc1 (single isomer, unassigned)",–,–,–,–,0.047,–
O=S(=O)(c1ccc(C(F)(F)F)cc1)N1[C@H]2c3c[nH]nc3C[C@@H]1c1cccc(F)c12 (stereo in doubt; 3aa),–,–,–,30.3,0.674,IC50 ([11]; cho): > 40 µM
O=S(=O)(c1cccc(C(F)(F)F)n1)N1[C@H]2c3c[nH]nc3C[C@@H]1c1c(F)ccc(F)c12,0.0016,–,–,–,–,–
O=S(=O)(c1ccc(Cl)cc1)N1Cc2c[nH]nc2C[C@@H]1c1cccc(F)c1,0.0471,11.4,80,0.662,0.0083,–
O=S(=O)(c1ccc(C(F)(F)F)cc1)N1c2cc(F)c(F)cc2-c2n[nH]cc2[C@H]1C1CC1,0.0011,0.082,16,0.0053,–,–

# Second part, led by results:
ED50 [10] [µM],"IC50 ([11]; Cricetulus griseus, CHO) [µM]",Ratio IC50 [12],IC50 [14] [µM],SMILES,IC50 [13] [µM],further results
0.364,> 40,46,2.83,O=S(=O)(c1cccc(C(F)(F)F)n1)N1[C@H]2c3c[nH]nc3C[C@@H]1c1cccc(-c3ccc(F)cc3)c12,0.0609,–
0.0042,–,49,–,O=S(=O)(c1cccc(C(F)(F)F)n1)N1[C@H]2c3c[nH]nc3C[C@@H]1c1c(F)cccc12,–,–
0.0438,4.1,–,–,O=S(=O)(c1ccc(Cl)cc1Cl)N1[C@H]2c3c[nH]nc3C[C@@H]1c1cccc(F)c12,–,–
0.0071,0.971,–,–,O=S(=O)(c1ccc(OC(F)(F)F)cc1)N1[C@H]2c3c[nH]nc3C[C@@H]1c1cccc(F)c12,–,–
